Source: ChEMBL document CHEMBL3272297, “Lipophilicity and serotonin agonist activity in a series of 4-substituted mescaline analogues” (J Med Chem, 1977)

Key:
Ovis aries [1] = species on record: Ovis aries; assay: Potency ratio, ratio of mescaline ED50 to compound ED50 for serotonin receptor in sheep umbilical artery assessed increase of mescaline-induced contraction; assay type: tissue-based
How it was run: (§1)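 Serotonin-receptor agonism measured in an isolated sheep umbilical artery preparation from dose-response curves giving ED50 values. The ratio (mescaline ED50 / compound ED50) is calculated from the data within each experimental series, with mescaline run as a time control. Data are reported over n tissues with the standard error of the geometric mean.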

Ovis aries [2] = species on record: Ovis aries; assay: Agonist activity at serotonin receptor in sheep umbilical artery assessed increase of mescaline-induced contraction; assay type: tissue-based; how it was run: as §1
[3] = 1-Octanol-water partition coefficient, log P of the compound at pH 8; assay type: physicochemical

| Compound | Ratio ED50 (Ovis aries [1]) | ED50 (Ovis aries [2]) | logD [3] |
| --- | --- | --- | --- |
| COc1cc(CCN)cc(OC)c1OCc1ccccc1 | 3.04 | 4.6 ×10⁻⁷ M | 2.4 |
| CCOc1c(OC)cc(CCN)cc1OC | 2.06 | 6.8 ×10⁻⁷ M | 1.11 |
| COc1cc(CCN)cc(OC)c1OC(C)C | 2.8 | 5 ×10⁻⁷ M | 1.52 |
| CCCOc1c(OC)cc(CCN)cc1OC | 3.68 | 3.8 ×10⁻⁷ M | 1.7 |
| CCCCOc1c(OC)cc(CCN)cc1OC | 1.27 | 1.1 ×10⁻⁶ M | 2.32 |
| COc1cc(CCN)cc(OC)c1Br | 7.57 | 1.85 ×10⁻⁷ M | 2.03 |
| COc1cc(CCN)cc(OC)c1OC [MESCALINE] |  | 1.4 ×10⁻⁶ M | 0.78 |
